# In ChEMBL document CHEMBL4014308, “Amphiphilic Tobramycin-Lysine Conjugates Sensitize Multidrug Resistant Gram-Negative Bacteria to Rifampicin and Minocycline” (J Med Chem, 2017):
# Activity calls are given as the source filed them. No cut-off for these calls is given here.
# What was measured:
# Pseudomonas aeruginosa [1] = assay: Potentiation of rifampicin-induced bactericidal activity against Pseudomonas aeruginosa PAO1 at 0.125 times antibacterial MIC after 90 mins; format: functional
# Outline: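 Combination time-kill in PAO1 (LB, 37 °C). Aliquots taken at 0–360 min, serially diluted in PBS, plated on LB agar, and CFU counted after 20 h at 37 °C.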
# Pseudomonas aeruginosa [2] = assay: Potentiation of colistin-induced antibacterial activity against Pseudomonas aeruginosa PAO1 at 4 ug/ml after 18 hrs by checkerboard assay; format: functional
# Outline: (§1)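 Checkerboard in Mueller-Hinton broth: antibiotic serially diluted along one axis and adjuvant along the other (10 × 7 matrix). Inoculum from a 0.5 McFarland saline suspension diluted 1:50 in MHB; 18 h at 37 °C, then plate read. MIC is the lowest concentration with no growth. FIC of each agent is its concentration in a no-growth well divided by its MIC alone; FIC index is the sum of both. FIC index ≤0.5 counts as synergy.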
# [3] = Ratio of cytotoxic concentration against human DU145 cells to synergistic concentration for Pseudomonas aeruginosa PAO1 in presence of rifampicin
# [4] = tested on: Staphylococcus epidermidis; assay: Antibacterial activity against methicillin-resistant Staphylococcus epidermidis isolate CAN-ICU 61589 after 18 hrs by microtiter dilution assay; format: functional; conditions: isolate CAN-ICU 61589, 18 h
# Outline: (§2)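 Broth microdilution following CLSI guidelines. An overnight culture was adjusted to 0.5 McFarland in saline, then diluted 1:50 in Mueller-Hinton broth. This inoculum was added in equal volume to 2-fold serial dilutions of agent in MHB and incubated 18 h at 37 °C. MIC was the lowest concentration with no visible growth.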
# Pseudomonas aeruginosa [5] = assay: Potentiation of rifampicin-induced antibacterial activity against multidrug/extremely drug-resistant/colistin-susceptible Pseudomonas aeruginosa isolate P264-104354 at 4 ug/ml after 18 hrs by checkerboard assay; format: functional
# Outline: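 Checkerboard broth microdilution in MHB: antibiotic serially diluted along one axis, adjuvant along the other (10 × 7 matrix). Inoculum from 0.5 McFarland saline suspension diluted 1:50 in MHB; 18 h at 37 °C. MIC taken as lowest concentration with no growth. FIC per agent = combination MIC/MIC alone; FIC index = sum (≤0.5 synergy).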
# Pseudomonas aeruginosa [6] = assay: Potentiation of minocycline-induced antibacterial activity against Pseudomonas aeruginosa PAO750 harboring RND efflux pump/OpmH deletion mutant after 18 hrs by checkerboard assay; format: functional
# Outline: (§3)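 Checkerboard in MHB with a 10 × 7 matrix: antibiotic serially diluted along one axis, adjuvant along the other. Inoculum was a 1:50 dilution of a 0.5 McFarland suspension, incubated 18 h at 37 °C and read on a plate reader. Each FIC is the concentration in a no-growth well divided by the MIC alone; FIC index is their sum, with ≤0.5 taken as synergy.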
# Acinetobacter baumannii [7] = assay: Potentiation of minocycline-induced antibacterial activity against multidrug-resistant Acinetobacter baumannii AB031 at 4 ug/ml after 18 hrs by checkerboard assay; format: functional; outline: as §1
# Pseudomonas aeruginosa [8] = assay: Potentiation of minocycline-induced antibacterial activity against multidrug/extremely drug-resistant/colistin-susceptible Pseudomonas aeruginosa isolate P264-104354 assessed as fold reduction in minocycline MIC at 4 ug/ml after 18 hrs by checkerboard assay relative to control; format: functional
# Outline: (§4)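 Checkerboard in Mueller-Hinton broth, 10 × 7 matrix, with the adjuvant held at 4 µg/mL. Inoculum from a 0.5 McFarland suspension diluted 1:50; 18 h at 37 °C. Antibiotic MIC (lowest concentration with no growth) with adjuvant is compared with the antibiotic MIC alone, giving a fold reduction.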
# Pseudomonas aeruginosa [9] = assay: Potentiation of minocycline-induced antibacterial activity against multidrug/extremely drug-resistant/colistin-susceptible Pseudomonas aeruginosa isolate P262-101856 infected in Galleria mellonella assessed as host survival at 75 mg/kg after 24 hrs relative to control; format: functional; conditions: isolate P262-101856, 24 h
# Outline: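 Galleria mellonella larvae (about 250 mg, used within 7 days; 15 per group) were injected with 10 µL of XDR P. aeruginosa P262 at 1.0×10^3 CFU/mL. At 2 h they received a single 10 µL injection: monotherapy at 75 mg/kg, or combinations at 12.5+12.5 to 75+75 mg/kg. PBS vehicle served as control. Survival was scored over 24 h at 37 °C.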
# Pseudomonas aeruginosa [10] = assay: Potentiation of kanamycin A-induced antibacterial activity against Pseudomonas aeruginosa PAO1 at 4 ug/ml after 18 hrs by checkerboard assay; format: functional; outline: as §1
# Acinetobacter baumannii [11] = assay: Synergistic antibacterial activity against multidrug-resistant Acinetobacter baumannii AB031 after 18 hrs in presence of rifampicin by checkerboard assay; format: functional; conditions: AB031, 18 h; outline: as §3
# [12] = Ratio of cytotoxic concentration against human DU145 cells to synergistic concentration for Pseudomonas aeruginosa PAO1 in presence of minocycline
# Acinetobacter baumannii [13] = assay: Synergistic antibacterial activity against multidrug-resistant Acinetobacter baumannii AB030 after 18 hrs in presence of rifampicin by checkerboard assay; format: functional; conditions: AB030, 18 h; outline: as §3
# Enterobacter cloacae [14] = assay: Synergistic antibacterial activity against multidrug-resistant Enterobacter cloacae 117029 after 18 hrs in presence of minocycline by checkerboard assay; format: functional; conditions: Enterobacter cloacae, 117029, 18 h; outline: as §3
# [15] = tested on: Stenotrophomonas maltophilia; assay: Antibacterial activity against Stenotrophomonas maltophilia isolate CAN-ICU 62584 after 18 hrs by microtiter dilution assay; format: functional; conditions: isolate CAN-ICU 62584, 18 h
# Outline: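 Broth microdilution per CLSI. Overnight culture adjusted to 0.5 McFarland in saline, diluted 1:50 in Mueller-Hinton broth, and added to an equal volume of 2-fold serial compound dilutions in MHB. Incubated 18 h at 37 °C. MIC taken as the lowest concentration with no visible growth.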
# Enterobacter cloacae [16] = assay: Synergistic antibacterial activity against multidrug-resistant Enterobacter cloacae 117029 after 18 hrs in presence of rifampicin by checkerboard assay; format: functional; conditions: Enterobacter cloacae, 117029, 18 h; outline: as §3
# Pseudomonas aeruginosa [17] = assay: Antibacterial activity against multidrug/extremely drug-resistant/colistin-susceptible Pseudomonas aeruginosa isolate 100036 after 18 hrs by microtiter dilution assay; format: functional; conditions: isolate 100036, 18 h; outline: as §2
# Acinetobacter baumannii [18] = assay: Antibacterial activity against multidrug-resistant Acinetobacter baumannii AB027 after 18 hrs by microtiter dilution assay; format: functional; conditions: AB027, 18 h; outline: as §2
# Pseudomonas aeruginosa [19] = assay: Potentiation of rifampicin-induced antibacterial activity against multidrug/extremely drug-resistant/colistin-susceptible Pseudomonas aeruginosa isolate P262-101856 assessed as fold reduction in rifampicin MIC at 4 ug/ml after 18 hrs by checkerboard assay relative to control; format: functional; outline: as §4
# [20] = Cytotoxicity against human JIMT1 cells assessed as cell viability at 20 uM after 48 hrs by MTS assay relative to control; format: cell-based, JIMT-1; conditions: read-out: Activity
# Outline: (§5)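 DU145 and JIMT-1 grown in DMEM with 10% FBS and penicillin/streptomycin at 37 °C, 5% CO2. 7500–9000 cells/well were seeded for 24 h, then treated at 2.5–30 µM (final) for 48 h. MTS reagent (20% v/v) added for 4 h and OD read at 490 nm after blank subtraction; viability expressed relative to vehicle control.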
# Escherichia coli = assay: Antibacterial activity against gentamicin/tobramycin/ciprofloxacin-resistant Escherichia coli isolate CANWARD-2011 97615 harboring AAC3-2A after 18 hrs by microtiter dilution assay; format: functional; conditions: isolate CANWARD-2011 97615, 18 h; outline: as §2
# [21] = Cytotoxicity against human DU145 cells assessed as cell viability at 20 uM after 48 hrs by MTS assay relative to control; format: cell-based, DU-145; conditions: read-out: Activity; outline: as §5
smiles,measurement,setting,value
Cl.Cl.Cl.Cl.Cl.Cl.Cl.NCCCC[C@H](N)C(=O)N(CCCCCCCCCCCCO[C@@H]1[C@@H](O[C@H]2O[C@H](CO)[C@@H](O)[C@H](N)[C@H]2O)[C@H](N)C[C@H](N)[C@H]1O[C@H]1O[C@H](CN)[C@@H](O)C[C@H]1N)Cc1c2ccccc2c(Cl)c2ccccc12,Activity,Pseudomonas aeruginosa [1],Active
same,fractional inhibitory concentration index (FICI),Pseudomonas aeruginosa [2],1.031
same,Ratio,[3],6
same,MIC,[4],4 µg/mL
same,fractional inhibitory concentration index (FICI),Pseudomonas aeruginosa [5],0.094
same,fractional inhibitory concentration index (FICI),Pseudomonas aeruginosa [6],0.75
same,fractional inhibitory concentration index (FICI),Acinetobacter baumannii [7],0.625
same,fold change (FC),Pseudomonas aeruginosa [8],128
same,survival at 75 mg/kg,Pseudomonas aeruginosa [9],77%
same,fractional inhibitory concentration index (FICI),Pseudomonas aeruginosa [10],1.016
same,MIC,Acinetobacter baumannii [11],1 µg/mL
same,Ratio,[12],6
same,MIC,Acinetobacter baumannii [13],8 µg/mL
same,MIC,Enterobacter cloacae [14],8 µg/mL
same,MIC,[15],> 128 µg/mL
same,MIC,Enterobacter cloacae [16],4 µg/mL
same,MIC,Pseudomonas aeruginosa [17],32 µg/mL
same,MIC,Acinetobacter baumannii [18],128 µg/mL
same,fold change (FC),Pseudomonas aeruginosa [19],64
same,"viability at 48 h, 20 µM",[20],> 50%
same,MIC,Escherichia coli,32 µg/mL
same,"viability at 48 h, 20 µM",[21],> 50%
